Assay results reported in ChEMBL document CHEMBL3808356, “Dihydrochelerythrine and its derivatives: Synthesis and their application as potential G-quadruplex DNA stabilizing agents” (Bioorg Med Chem, 2016).
The source made the active and inactive calls. The calls are words filed in the database; no cut-off is given here.

Key:
[1] = Antiproliferative activity against human HCT116 cells assessed as reduction in cell viability at 15 uM after 72 hrs by MTT assay relative to control; assay type: functional, HCT-116
Procedure, shortened: (§1)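 Human cancer lines from ATCC, cultured per supplier instructions; ~5000 cells/well seeded 24 h before treatment at 37 °C, CO2. Exposed to vehicle (0.5% DMSO) or serially diluted compound (0.1 to 15 or 20 µM) for 72 h at 37 °C. MTT 100 µg added, 4 h at 37 °C; formazan dissolved in DMSO, absorbance 570 nm. Percent inhibition vs vehicle wells; triplicate, mean ± SEM.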

MDA-MB-231 [2] = assay: Antiproliferative activity against human MDA-MB-231 cells assessed as reduction in cell viability at 15 uM after 72 hrs by MTT assay relative to control; assay type: functional; procedure, shortened: as §1
[3] = Binding affinity to telomeric DNA (unknown origin) assessed as change in melting temperature at 50 uM by circular dichroism spectroscopic analysis in presence of K+ ion
Procedure, shortened: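 CD melting: telomeric DNA 10 µM in 10 mM lithium cacodylate pH 7.2 with 10 mM KCl, 90 mM LiCl, plus ligand. Ellipticity followed against temperature; ΔTm taken as Tm with ligand minus Tm of DNA alone.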

A-431 [4] = assay: Antiproliferative activity against human A431 cells assessed as reduction in cell viability at 15 uM after 72 hrs by MTT assay relative to control; assay type: functional, cell-based; procedure, shortened: as §1
[5] = Binding affinity to c-myc G-quadruplex DNA (unknown origin) assessed as stabilization of preformed parallel topology at 1 to 6 molar equivalents by circular dichroism spectroscopic analysis in absence of metal ion
Procedure, shortened: (§2)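 CD titration of promoter quadruplex DNA (12.5 µM strand) in 50 mM Tris-HCl pH 7.2, no added monovalent cations. Ligand from 5 mM DMSO stock added stepwise by molar equivalents. Spectra 220–320 nm, 1 mm path, 25 °C, 100 nm/min, 2 s response, average of 3 scans. Ellipticity change at ~260 nm (positive) and ~240 nm (negative) followed.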

A549 = assay: Antiproliferative activity against human A549 cells at 0.1 to 20 uM after 72 hrs by MTT assay; assay type: functional, cell-based; procedure, shortened: as §1
PC-3 = assay: Antiproliferative activity against human PC3 cells at 0.1 to 20 uM after 72 hrs by MTT assay; assay type: functional, cell-based; procedure, shortened: as §1
HeLa = assay: Antiproliferative activity against human HeLa cells at 0.1 to 20 uM after 72 hrs by MTT assay; assay type: functional, cell-based; procedure, shortened: as §1
[6] = Binding affinity to c-Kit1 G-quadruplex DNA (unknown origin) assessed as stabilization of preformed parallel topology up to 5 molar equivalents by circular dichroism spectroscopic analysis in absence of metal ion; procedure, shortened: as §2
[7] = Binding affinity to c-myc G-quadruplex DNA (unknown origin) assessed as change in melting temperature at 50 uM by circular dichroism spectroscopic analysis
Procedure, shortened: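 CD melting: c-MYC DNA 10 µM strand in 10 mM lithium cacodylate pH 7.2, 1 mM KCl, 99 mM LiCl. Annealed 95 °C 5 min, cooled slowly to room temperature, then 5 equiv ligand (50 µM) added and incubated overnight. Ellipticity at 263 nm, 20–95 °C at 1 °C/min. Sigmoidal Boltzmann fit; ΔTm = Tm(DNA+ligand) − Tm(DNA).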

[8] = (§3) Antiproliferative activity against human HCT116 cells assessed as reduction in cell viability at 20 uM after 72 hrs by MTT assay relative to control; assay type: functional; conditions: HCT-116, 72 h; procedure, shortened: as §1
MDA-MB-231 [9] = assay: Antiproliferative activity against human MDA-MB-231 cells assessed as reduction in cell viability at 20 uM after 72 hrs by MTT assay relative to control; assay type: functional; conditions: MDA-MB-231, 72 h; procedure, shortened: as §1
[10] = Binding affinity to c-myc G-quadruplex DNA (unknown origin) assessed as stabilization of preformed parallel topology up to 5 molar equivalents by circular dichroism spectroscopic analysis in absence of metal ion
Procedure, shortened: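 Ligand added from a 5 mM DMSO stock up to 5 equiv. Scanned 220–320 nm, 1.0 mm cuvette, 100 nm/min, 25 °C. Each spectrum is the average of 3 scans.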

[11] = Binding affinity to c-Kit1 G-quadruplex DNA (unknown origin) assessed as change in melting temperature at 50 uM by circular dichroism spectroscopic analysis
Procedure, shortened: (§4)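 CD melting of 10 µM DNA strand in 10 mM lithium cacodylate pH 7.2 with 90 mM LiCl and 10 mM KCl (c-KIT1 and duplex). c-KIT1 annealed at 95 °C for 5 min, slowly cooled, then given 5 equiv ligand (50 µM) overnight. Ellipticity read at 263 nm, 1 °C/min from 15–95 °C for c-KIT1. Sigmoidal Boltzmann fit. ΔTm = Tm(DNA+ligand) − Tm(DNA).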

[12] = Binding affinity to c-myc G-quadruplex DNA (unknown origin) incubated for 30 mins by Taq DNA polymerase stop assay
Procedure, shortened: (§5)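 Taq polymerase stop assay. 32P-labelled primer plus 50 nM cold primer annealed to 100 nM template carrying c-MYC quadruplex or mutated c-MYC sequence. Ligand 0–80 µM, 30 min at room temperature, then 0.5 U Taq, 55 °C for 30 min. Products run on 15% denaturing PAGE and phosphorimaged. Normalised % stop product plotted against ligand concentration; IC50 is 50% stop. Two independent experiments.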

[13] = Binding affinity to c-myc DNA mutant (unknown origin) up to 80 uM incubated for 30 mins by Taq DNA polymerase stop assay; procedure, shortened: as §5
[14] = Binding affinity to c-myc G-quadruplex DNA (unknown origin) by UV-visible absorption spectroscopic analysis
Procedure, shortened: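 UV–vis titration, 225–600 nm, 10 mm cuvette. Ligand at 30 µM in 100 mM KCl, 10 mM lithium cacodylate pH 7.2 was titrated to saturation with c-MYC DNA pre-annealed in the same buffer (95 °C 5 min, slow cooling). Binding constant from a half-reciprocal fit; mean of 3 independent experiments.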

A-431 [15] = assay: Antiproliferative activity against human A431 cells assessed as reduction in cell viability at 20 uM after 72 hrs by MTT assay relative to control; assay type: functional; conditions: A-431, 72 h; procedure, shortened: as §1
[16] = Binding affinity to duplex DNA (unknown origin) assessed as change in melting temperature at 50 uM by circular dichroism spectroscopic analysis; procedure, shortened: as §4
HCT-116 = assay: as §3; assay type: functional; procedure, shortened: as §1

SMILES: COc1ccc2c(c1OC)C(CC(C)=O)N(C)c1c-2ccc2cc3c(cc12)OCO3 (racemic) [listing 1 of 2 here]
- inhibition at 15 µM ([1]; Homo sapiens, HCT-116, 72 h): 28.7%
- inhibition at 15 µM (MDA-MB-231 [2]; Homo sapiens, MDA-MB-231, 72 h): 16.1%

SMILES: COc1ccc2c(c1OC)C(CC(C)=O)N(C)c1c-2ccc2cc3c(cc12)OCO3 (racemic) [listing 2 of 2 here]
- ΔTm [3]: 1 °C
- inhibition (A-431 [4]): inactive
- Activity [5]: Active
- Activity (A549): inactive
- Activity (PC-3): inactive
- Activity (HeLa): inactive
- Activity [6]: inactive
- ΔTm [7]: 2.6 °C

SMILES: COc1ccc2c(c1OC)C(CC(C)=O)N(C)c1c-2ccc2cc3c(cc12)OCO3 (single isomer, unassigned; (+)) [listing 1 of 2 here]
- inhibition (INH) [1]: 47.84%
- inhibition (INH) (MDA-MB-231 [2]): 24.3%

SMILES: COc1ccc2c(c1OC)C(CC(C)=O)N(C)c1c-2ccc2cc3c(cc12)OCO3 (single isomer, unassigned; (+)) [listing 2 of 2 here]
- inhibition (A-431 [4]): inactive
- Activity (A549): inactive
- Activity (PC-3): inactive
- Activity (HeLa): inactive

SMILES: COc1ccc2c(c1OC)C(CC(C)=O)N(C)c1c-2ccc2cc3c(cc12)OCO3 (stereo in doubt) [listing 1 of 2 here]
- inhibition (INH) [1]: 36.88%
- inhibition (INH) (MDA-MB-231 [2]): 20.81%

SMILES: COc1ccc2c(c1OC)C(CC(C)=O)N(C)c1c-2ccc2cc3c(cc12)OCO3 (stereo in doubt) [listing 2 of 2 here]
- inhibition (A-431 [4]): inactive
- Activity (A549): inactive
- Activity (PC-3): inactive
- Activity (HeLa): inactive

SMILES: COc1ccc2c(c[n+](C)c3c4cc5c(cc4ccc23)OCO5)c1OC [CHELERYTHRINE]
- inhibition at 20 µM [8]: 100%
- inhibition at 20 µM (MDA-MB-231 [9]): 100%
- Activity [10]: Active
- ΔTm [11]: 24.3 °C
- Activity [12]: Dose-dependent effect
- IC50 [12]: 6.6 µM
- Activity [13]: inactive
- K [14]: 7.35 ×10⁵ /M
- inhibition at 20 µM (A-431 [15]): 100%
- Activity [6]: Active
- ΔTm [16]: 0.1 °C
- ΔTm [7]: 19.6 °C

SMILES: COc1ccc2c(c1OC)CN(C)c1c-2ccc2cc3c(cc12)OCO3 [DIHYDROCHELERYTHRINE]
- inhibition (HCT-116): inactive
- inhibition at 20 µM (MDA-MB-231 [9]): 8.65%
- Activity [10]: Active
- Activity (A549): inactive
- ΔTm [11]: 17.6 °C
- Activity [12]: Dose-dependent effect
- IC50 [12]: 5.8 µM
- Activity (PC-3): inactive
- Activity (HeLa): inactive
- Activity [13]: inactive
- K [14]: 5.5 ×10⁵ /M
- inhibition at 20 µM (A-431 [15]): 30.4%
- Activity [6]: Active
- ΔTm [16]: -1 °C
- ΔTm [7]: 24 °C

SMILES: COc1cccc2c1C(=O)c1c(O)c3c(c(O)c1C2=O)C[C@@](O)(C(=O)CO)C[C@@H]3O[C@H]1C[C@H](N)[C@H](O)[C@H](C)O1 [DOXORUBICIN]
- inhibition at 20 µM [8]: 98%
- inhibition at 20 µM (MDA-MB-231 [9]): 92.7%
- inhibition at 20 µM (A-431 [15]): 98.1%
